# Screening results deposited in PubChem by several laboratories.
# CRFR2-BP ag: agonists of human CRF-binding protein/CRF-R2 receptor complex | HEK293 CRF-R2/CRF-BP, calcium dye fluorescence (FLIPR); percent of saturating CRF peptide response | activation, % at 13.2 µM | 0.46% of 350,000 active | AID 588473;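 active = activation of at least 50%, plus an integration ratio under a set limit after plate pattern correction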;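 also: plate controls were neutral control wells without compound for no effect and CRF at EC100 for full effect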
# beta cell repl: MIN6 beta-cell proliferation induction. MIN6 cells proliferation, ATPlite luminescence, 48 h; cells starved in 0.2% serum; 100% = growth in 10% serum. proliferation, % at 10 µM. 0.29% of 330,000 active. AID 2380;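 active = compounds whose signal lies at least 3.5 SD above the mean of all wells on their plate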;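 also: 0% = DMSO-treated cells in low-serum medium and 100% = 10% serum control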
# H9c2 protect: modulators protecting cardiomyocytes from myocardial damage; H9c2 cardiomyocytes, H2O2 injury protection, ATPLite, 2 h; protection from H2O2 cell death, % at 20 µM; 0.63% of 360,000 active; AID 588492;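 active = compounds giving at least 50% protection of heart cells from peroxide-induced death in the single-dose screen, raw or plate-pattern-corrected value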;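 also: 0% = DMSO wells with peroxide and 100% = DMSO wells without peroxide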
# UCH37 inh: inhibitors of human deubiquitinating enzyme UCH37 | inhibition, % (no concentration beside the values) | 0.33% of 330,000 active | Q9Y5K5 | purified proteasome/UCH37, Ub-AMC cleavage fluorescence | AID 588478;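 active = mean inhibition over replicate wells above about 20%, limit read from the data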;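 also: 0% = compound-free wells with enzyme and 100% = wells lacking proteasome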
# Target sequence (Q9Y5K5 whole entry, looked up): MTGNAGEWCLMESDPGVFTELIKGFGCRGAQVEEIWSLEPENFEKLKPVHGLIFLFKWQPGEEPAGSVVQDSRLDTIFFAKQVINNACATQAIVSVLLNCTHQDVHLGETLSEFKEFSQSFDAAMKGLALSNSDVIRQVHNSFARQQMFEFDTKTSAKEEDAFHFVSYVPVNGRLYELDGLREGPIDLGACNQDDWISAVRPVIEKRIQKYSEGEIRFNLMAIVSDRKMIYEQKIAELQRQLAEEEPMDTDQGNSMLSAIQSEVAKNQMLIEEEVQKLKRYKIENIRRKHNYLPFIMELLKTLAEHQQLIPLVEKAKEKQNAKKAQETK
#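 Material: human UCH37 enzyme supplied as purified proteasome complex. Measure: % inhibition of Ub-AMC cleavage fluorescence. Medium: pH 7.4 Tris-HCl (50 mM) with ovalbumin, ATP-MgCl2, DTT. Times: 30 min preincubation with enzyme, 25 min cleavage at room temperature. Detection: AMC fluorescence intensity at 355/460 nm.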
# CRFBP-R2 block: blocks CRF-induced signaling of the CRF-BP/CRF-R2 complex; HEK293 CRF-R2/CRF-BP, CRF-induced calcium fluorescence; inhibition, % at 11.8 µM; 0.59% of 350,000 active; AID 588475;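 active = inhibition of the ligand-induced calcium signal above about 50% at the single tested concentration, limit read from the data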
# iPSC survival up: hiPSC single-cell survival enhancement; ATPlite luminescence; 100% = ROCK inhibitor wells, 0% = DMSO; survival enhancement, % at 20 µM; 0.044% of 360,000 active; AID 602274; in the data active = survival enhancement above about 18%;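 also: cells exposed to compounds for 16 hours before the ATP read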
# * marks the source's active call; other numbers are inactive results; i = inactive; / = no result given; ! = a repeat was not active. Rows were chosen to be rich in hits. Some 2.1% of all compounds tested hit in one or more screens of this group.
SMILES,CRFR2-BP ag,beta cell repl,H9c2 protect,UCH37 inh,CRFBP-R2 block,iPSC survival up
Cc1ccc(C(C)C)c(OCC(=O)NNC(=O)Cn2[nH]c(=O)c3ccccc3c2=O)c1,0.3,4.9,69.9*,2.2,-0.7,-0.5
COc1ccc(C2C3=C(CC(C)(C)CC3=O)Nc3c2c(=O)n(C)c(=O)n3C)cc1OC (stereo not drawn),2.1,3.6,5.1,5.1,112.6*,-0.5
CCCN1C(=O)/C(=C\C=C2/Sc3ccccc3N2CCO)SC1=S,19.0,0.1,-5.5,12.3,-3.4,-0.8
CCOC(=O)Cc1n[nH]c(=O)c2ccccc12,0.1,-1.5,69.3*,0.9,-2.1,-1.1
O=C(NC(=S)NCCc1ccccn1)c1ccccc1,1.0,-0.6,-0.7,5.0,18.6,0.0
Oc1ccc2ccccc2c1C=NNc1ccccc1,/,/,/,-11.0,/,/
COCc1cc(=O)n2[nH]c(-c3cccc(Br)c3)cc2n1,-1.5,-3.1,-8.4,-5.0,17.0,-0.8
CCCn1c(N=Cc2cc(OC)ccc2O)nc2ccccc21,/,/,/,-0.7,/,/
N#C/C(=C\c1ccc(N2CCOCC2)c([N+](=O)[O-])c1)c1nc2ccccc2[nH]1,-0.2,-0.8,61.5*,6.8,-36.5,-2.1
CCN(c1ccccc1)S(=O)(=O)c1ccc(NC(=O)c2ccco2)cc1,-2.3,-0.8,5.3,4.2,77.1*,-0.2
COc1ccnc(Oc2ccccc2)c1C(=O)N/C=N/OCc1ccc(F)cc1Cl,3.5,-2.1,69.2*,2.2,-14.7,3.4
Cc1n[nH]c(C)c1N1C(=O)c2cccc3c(N4CCCCCC4)ccc(c23)C1=O,399.5*,-3.0,-19.5,10.3,-375.4,2.3
O=C(Cn1ncc2c([nH]c3ccccc32)c1=O)NCC1CCN(Cc2ccccc2F)CC1,0.2,-2.1,6.6,-0.7,70.2*,0.5
O=S(=O)(NCC1(N2CCOCC2)CCCCC1)c1ccc(Cl)cc1C(F)(F)F,55.9*,-2.0,-4.9,0.7,-48.5,-0.4
CC(=NNC(=S)NCCc1ccccc1)c1cccc(Br)c1,/,/,/,1.7,/,/
COc1ccc(OC)c(S(=O)(=O)N2c3ccccc3CC2C)c1 (stereo not drawn),-2.4,-2.0,-1.5,1.6,52.7*,2.4
CC(=O)Nc1cc(C(C)C)c(O)c(C(C)C)c1,-1.2,-1.5,5.6,0.3,4.5,4.6
COCCNC(=O)c1c(C)cc(C)cc1C,-1.8,-2.2,-6.4,2.7,6.0,-0.9
OCCC1CN(CCCc2ccccc2)CCN1CCc1ccccc1 (stereo not drawn),0.2,-2.0,0.6,1.6,-0.8,-0.8
COc1ccc(-n2cc(-c3ccccc3)c3c(NCCCN4CCOCC4)ncnc32)cc1,-2.8,-5.0,11.6,-0.1,2.1,0.4
O=C(NN=Cc1ccc(O)cc1O)c1ccc(CN2C(=O)c3cccc4cccc2c34)cc1,/,/,/,1.8,/,/
O=C(Nc1cc(Cl)cc(Cl)c1)c1coc(=O)c(Br)c1,43.5,-3.3,-3.9,/,71.3*,-0.6
CC(=NNC(=O)COc1ccc(C#N)cc1)c1ccccc1OC(F)F,/,/,/,3.4,/,/
COc1cc(C(C)=NNC(=O)CSc2nc3ccccc3n2C)ccc1O,/,/,/,5.3,/,/
CC1=CC(=C(c2ccc(O)c(C)c2)c2ccccc2S(=O)(=O)O)C=CC1=O,/,/,/,15.0,/,/
SMILES,CRFR2-BP ag,beta cell repl,H9c2 protect,UCH37 inh,CRFBP-R2 block,iPSC survival up
CN1/C(=C\C=C2/SC(=S)N(CC(=O)O)C2=O)C(C)(C)c2ccccc21,263.1*,-5.9,-30.4,16.5,-185.4,-0.2
Cc1ccc(C=NNC(=O)c2cc(C)oc2C)cc1,/,/,/,2.1,/,/
COC(=O)c1sc(-c2ccc(C(C)(C)C)cc2)cc1NC(=O)c1ccccc1C(=O)O,3.3,-4.0,-4.1,4.5,19.0,-0.5
COc1ccc(S(=O)(=O)N2CCN(C(=O)c3cnc(C)cn3)CC2)cc1,2.0,-2.5,-2.8,33.5*,-5.0,2.4
COc1ccc(C(=O)NNC(=S)NC(=O)/C=C/c2cccs2)cc1,-2.6,1.1,-10.3,6.0,-4.4,-1.4
O=C1NC(=S)S/C1=C/c1ccc(N2CCOCC2)o1,52.0*,-4.6,-6.2,17.2,-56.5,-0.2
Cc1cccc(C(=O)NC(=S)NNC(=O)COc2c(C)cccc2C)c1,166.5*,-5.2,-7.5,6.5,-90.3,-0.8
COC(=O)Cc1ccc(NC(=S)NCCC(C)C)cc1,-2.0,-3.1,-4.9,-1.6,87.6*,1.0
Cc1cc2c(=Cc3ccc(N(C)C)cc3)c3ccccc3n2[n+]1C,-1.1,/,-21.2,/,108.5*,-4.4
O=C1CC(c2cccc(F)c2)SC(N(c2ccccc2)c2ccccc2)=N1 (stereo not drawn),-0.6,-3.8,1.7,2.6,84.9*,-0.1
COc1cccc(-c2nnc3sc(-c4ccccn4)nn23)c1,-0.4,4.0,88.0*,-0.5,-9.2,7.3
Cc1ccc(O)c(C(=O)c2cc(C#N)c(=O)n(-c3nccs3)c2)c1,165.9*,-4.7,-7.4,2.6,-107.8,0.0
O=C(Nc1ccc(N2CCCCC2)cc1)c1cccnc1,0.3,-3.0,-22.2,29.4*,-3.5,-3.9
CCCCC[C@@H]1C=C(C(=O)O)[C@H](c2cccc(C)c2)N1S(=O)(=O)c1ccc(C)cc1,-2.3,-3.4,8.1,1.0,60.3*,-1.5
COc1cc2[nH]c(=O)n3nc(-c4ccccc4)nc3c2cc1OC,3.5,-0.2,95.2*,-52.5,3.2,1.5
Cc1cc(C=NN2CCN(C)CC2)c(C)n1-c1ccc(Cl)cc1,/,/,/,0.1,/,/
CC(C)(C)C(=O)CN1C(=O)NC(C)(Cc2ccc3c(c2)OCO3)C1=O (stereo not drawn),2.3,-2.2,-1.0,2.0,5.9,-0.1
NC(=O)c1ccc(NC(=O)COC(=O)c2c3c(nc4ccccc24)/C(=C\c2cccs2)CCC3)cc1,1.4,-6.0,54.5*,-5.6,-19.2,-2.3
CCN(CC)c1ccc(/C=C2\C(=O)c3ccc(C(=O)O)cc3C2=O)cc1,247.9*,/,-15.5,19.4,-243.0,-1.5
N#C/C(=C/c1ccc(N2CCCC2)c([N+](=O)[O-])c1)c1nc2ccccc2[nH]1,-0.8,-3.9,0.8,8.3,1.0,1.6
Cc1ccc(CN2CCN(N=Cc3cccc([N+](=O)[O-])c3)CC2)cc1,/,/,/,-1.5,/,/
COC(=O)c1sc(-c2ccc(C(C)(C)C)cc2)cc1NC(=O)CSCC(=O)O,1.1,-3.5,-3.7,/,53.6*,0.5
